ChEMBL document CHEMBL3272259, “Nitroimidazoles with antibacterial activity against Neisseria gonorrhoeae” (1977)
Values after ≈ are worked out from the molar mass of the structure shown. Active and inactive are the calls of the source. No cut-off for these calls is given here.

Key:
Clostridium perfringens = assay: Antibacterial activity against Clostridium perfringens ATCC 13124 after 24 hrs by ten-fold serial dilution method; assay type: functional; settings: ATCC 13124, 24 h
Method in brief: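 Grown in Fluid Thioglycollate Broth and incubated 24 h at 37 °C. Growth was checked by eye after incubation. MIC was taken as the lowest concentration, in μg/mL, that prevented visible growth.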

Bacteroides fragilis = assay: Antibacterial activity against Bacteroides fragilis ATCC 23745 after 24 hrs by ten-fold serial dilution method; assay type: functional; settings: ATCC 23745, 24 h
Method in brief: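 Grown in Fluid Thioglycollate Broth and incubated 24 h at 37 °C. Growth was read by eye, and the MIC (µg/mL) is the lowest concentration that prevented visible growth.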

Neisseria gonorrhoeae = assay: Antibacterial activity against Neisseria gonorrhoeae ATCC 19424 after 48 hrs by ten-fold serial dilution method; assay type: functional; settings: ATCC 19424, 48 h
Method in brief: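 Tested on chocolate agar made from GC agar base with hemoglobin and Supplement C, incubated 48 h at 37 °C. Plates were checked visually, and the MIC (µg/mL) is the lowest concentration with no visible growth.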

Trichomonas vaginalis = assay: Antibacterial activity against Trichomonas vaginalis ATCC 30001 after 48 hrs by ten-fold serial dilution method; assay type: functional; settings: ATCC 30001, 48 h
Method in brief: (§1)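 Trichomonads were cultured in Diamond medium with 5% serum and incubated 48 h at 37 °C. Cultures were examined microscopically for motile cells, and the MIC (µg/mL) is the lowest concentration giving no motile organisms.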

Tritrichomonas foetus = assay: Antibacterial activity against Tritrichomonas foetus 1002-96-27 after 48 hrs by ten-fold serial dilution method; assay type: functional; settings: 1002-96-27, 48 h; method in brief: as §1
Pentatrichomonas hominis = assay: Antibacterial activity against Pentatrichomonas hominis ATCC 30000 after 48 hrs by ten-fold serial dilution method; assay type: functional; settings: ATCC 30000, 48 h; method in brief: as §1
Candida albicans = assay: Antifungal activity against Candida albicans; assay type: functional, organism-based

| Compound | MIC (Clostridium perfringens) | MIC (Bacteroides fragilis) | MIC (Neisseria gonorrhoeae) | MIC (Trichomonas vaginalis) | MIC (Tritrichomonas foetus) | MIC (Pentatrichomonas hominis) | Activity (Candida albicans) |
| --- | --- | --- | --- | --- | --- | --- | --- |
| Cn1ccnc1SCCCCC(=O)O | > 100 µg/mL | > 100 µg/mL | > 100 µg/mL | > 100 µg/mL | > 100 µg/mL | > 100 µg/mL | inactive |
| Cn1c([N+](=O)[O-])cnc1SCCOc1ccc(Br)cc1 | > 100 µg/mL | 100 µg/mL (≈ 279 µM) | > 100 µg/mL | 10 µg/mL (≈ 27.9 µM) | 10 µg/mL (≈ 27.9 µM) | 10 µg/mL (≈ 27.9 µM) | inactive |
| CCOC(=O)c1ccc(OCCCCCCSc2ncc([N+](=O)[O-])n2C)c([N+](=O)[O-])c1 | 100 µg/mL (≈ 221 µM) | 10 µg/mL (≈ 22.1 µM) | > 100 µg/mL | 10 µg/mL (≈ 22.1 µM) | 100 µg/mL (≈ 221 µM) | 10 µg/mL (≈ 22.1 µM) | inactive |
| Cn1c([N+](=O)[O-])cnc1SCCC(=O)O | 10 µg/mL (≈ 43.2 µM) | 10 µg/mL (≈ 43.2 µM) | 10 µg/mL (≈ 43.2 µM) | 10 µg/mL (≈ 43.2 µM) | 10 µg/mL (≈ 43.2 µM) | 10 µg/mL (≈ 43.2 µM) | inactive |
| Cn1cc([N+](=O)[O-])nc1SCCCCCCC(=O)O | > 100 µg/mL | > 100 µg/mL | > 100 µg/mL | 100 µg/mL (≈ 348 µM) | 100 µg/mL (≈ 348 µM) | 100 µg/mL (≈ 348 µM) | inactive |
| Br.Cn1ccnc1SCCCCCCCCCCC(=O)O | > 100 µg/mL | > 100 µg/mL | > 100 µg/mL | > 100 µg/mL | > 100 µg/mL | > 100 µg/mL | inactive |
| Br.Cn1ccnc1SCCOc1ccc(Br)cc1 | > 100 µg/mL | 100 µg/mL | 100 µg/mL | > 100 µg/mL | > 100 µg/mL | > 100 µg/mL | inactive |
